Experimental data published in ChEMBL document CHEMBL4304834, “3-Amino-chromanes and Tetrahydroquinolines as Selective 5-HT2B, 5-HT7, or σ1 Receptor Ligands” (ACS Med Chem Lett, 2019).
Activity calls are given as the source filed them. No cut-off for these calls is given here.

How the values were obtained:
[1] = target: Beta-1 adrenergic receptor (Homo sapiens, UniProt P08588); assay: Displacement of [125I]-pindolol from human recombinant adrenergic Beta1 receptor expressed in Flp-In CHO cells at 10 uM after 90 mins by microbeta scintillation counting method relative to control; format: cell-based
Sequence of Beta-1 adrenergic receptor (P08588 whole entry, looked up): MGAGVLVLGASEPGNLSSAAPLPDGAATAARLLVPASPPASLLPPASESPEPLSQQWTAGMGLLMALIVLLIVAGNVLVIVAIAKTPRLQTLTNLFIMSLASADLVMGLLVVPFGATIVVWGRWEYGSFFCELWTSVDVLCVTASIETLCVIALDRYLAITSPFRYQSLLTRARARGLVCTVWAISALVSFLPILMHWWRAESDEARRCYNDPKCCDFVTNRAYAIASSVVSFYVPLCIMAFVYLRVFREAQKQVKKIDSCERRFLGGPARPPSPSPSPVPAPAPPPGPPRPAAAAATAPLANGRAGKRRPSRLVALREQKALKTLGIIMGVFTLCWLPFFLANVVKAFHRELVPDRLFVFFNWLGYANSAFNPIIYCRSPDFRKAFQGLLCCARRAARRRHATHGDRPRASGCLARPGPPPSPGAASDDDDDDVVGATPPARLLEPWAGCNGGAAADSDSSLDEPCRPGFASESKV
Method in brief: (§1)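 Radioligand binding run by the NIMH Psychoactive Drug Screening Program. […] Otherwise Ki comes from sigmoidal curve fits of triplicate measurements in a single experiment, or is averaged over repeated experiments each run in triplicate.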

[2] = target: Alpha-2A adrenergic receptor (Homo sapiens) (UniProt P08913); assay: Displacement of [3H]-Rauwolscine from human recombinant adrenergic Alpha2A receptor expressed in stable MDCK cells at 10 uM after 90 mins by microbeta scintillation counting method relative to control; format: cell-based
Sequence of Alpha-2A adrenergic receptor (Homo sapiens) (P08913 whole entry): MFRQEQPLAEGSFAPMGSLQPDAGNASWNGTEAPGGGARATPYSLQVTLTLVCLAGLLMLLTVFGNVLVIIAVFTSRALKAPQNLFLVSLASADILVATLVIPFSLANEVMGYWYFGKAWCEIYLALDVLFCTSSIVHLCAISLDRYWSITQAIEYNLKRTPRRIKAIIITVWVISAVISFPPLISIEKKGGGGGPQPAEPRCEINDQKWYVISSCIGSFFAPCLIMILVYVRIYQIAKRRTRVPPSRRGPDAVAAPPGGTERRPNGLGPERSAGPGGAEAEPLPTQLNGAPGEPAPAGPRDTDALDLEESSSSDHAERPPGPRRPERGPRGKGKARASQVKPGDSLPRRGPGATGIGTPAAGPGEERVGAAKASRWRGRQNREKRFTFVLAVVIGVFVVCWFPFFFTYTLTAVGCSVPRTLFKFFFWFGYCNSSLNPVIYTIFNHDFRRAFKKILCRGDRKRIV

[3] = target: Beta-2 adrenergic receptor (Homo sapiens, UniProt P07550); assay: Displacement of [3H]-CGP12177 from human recombinant adrenergic Beta2 receptor expressed in Flp-In HEK cells at 10 uM after 90 mins by microbeta scintillation counting method relative to control; format: cell-based; method in brief: as §1
Sequence of Beta-2 adrenergic receptor (P07550 whole entry, looked up): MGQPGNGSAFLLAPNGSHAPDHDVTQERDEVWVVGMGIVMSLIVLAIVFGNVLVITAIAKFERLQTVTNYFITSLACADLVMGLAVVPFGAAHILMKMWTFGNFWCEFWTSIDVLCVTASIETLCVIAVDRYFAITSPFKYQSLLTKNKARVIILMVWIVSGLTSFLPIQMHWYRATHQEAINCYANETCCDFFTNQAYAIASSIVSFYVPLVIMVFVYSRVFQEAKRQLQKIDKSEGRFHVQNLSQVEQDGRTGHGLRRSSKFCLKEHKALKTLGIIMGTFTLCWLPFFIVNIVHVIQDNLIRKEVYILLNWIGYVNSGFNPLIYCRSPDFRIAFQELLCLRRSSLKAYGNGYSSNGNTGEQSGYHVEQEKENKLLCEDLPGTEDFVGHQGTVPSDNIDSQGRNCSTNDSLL

[4] = target: Sodium-dependent dopamine transporter (Homo sapiens, UniProt Q01959); assay: Displacement of [3H]-Win35428 from human recombinant DAT receptor expressed in stable HEK cells at 10 uM after 90 mins by microbeta scintillation counting method relative to control; format: cell-based
Sequence of Sodium-dependent dopamine transporter (Q01959 whole entry): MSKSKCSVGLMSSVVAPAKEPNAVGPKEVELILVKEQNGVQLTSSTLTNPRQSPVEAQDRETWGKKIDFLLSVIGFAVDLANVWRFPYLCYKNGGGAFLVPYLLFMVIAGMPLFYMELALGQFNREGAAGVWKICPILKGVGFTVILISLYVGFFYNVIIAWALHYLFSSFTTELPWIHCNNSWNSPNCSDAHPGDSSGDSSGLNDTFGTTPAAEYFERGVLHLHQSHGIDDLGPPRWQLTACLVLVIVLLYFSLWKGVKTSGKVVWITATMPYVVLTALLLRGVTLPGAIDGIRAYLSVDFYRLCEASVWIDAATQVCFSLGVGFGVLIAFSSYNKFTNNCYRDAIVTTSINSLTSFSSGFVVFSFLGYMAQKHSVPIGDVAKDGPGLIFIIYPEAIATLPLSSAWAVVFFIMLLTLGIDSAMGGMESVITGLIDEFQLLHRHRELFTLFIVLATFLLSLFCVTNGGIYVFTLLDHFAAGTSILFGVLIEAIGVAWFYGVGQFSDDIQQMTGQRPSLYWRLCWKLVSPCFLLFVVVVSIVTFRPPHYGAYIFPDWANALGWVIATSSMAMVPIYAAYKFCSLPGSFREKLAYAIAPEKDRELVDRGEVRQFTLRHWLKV

Rattus norvegicus = species on record: Rattus norvegicus; assay: Displacement of [3H]-Flunitrazepam from BZP receptor in rat brain at 10 uM after 90 mins by microbeta scintillation counting method; format: tissue-based; method in brief: as §1
[5] = target: Kappa-type opioid receptor (Homo sapiens, UniProt P41145); assay: Displacement of [3H]-U69593 from human recombinant KOR receptor expressed in stable HEK cells at 10 uM after 90 mins by microbeta scintillation counting method relative to control; format: cell-based
Sequence of Kappa-type opioid receptor (P41145 whole entry): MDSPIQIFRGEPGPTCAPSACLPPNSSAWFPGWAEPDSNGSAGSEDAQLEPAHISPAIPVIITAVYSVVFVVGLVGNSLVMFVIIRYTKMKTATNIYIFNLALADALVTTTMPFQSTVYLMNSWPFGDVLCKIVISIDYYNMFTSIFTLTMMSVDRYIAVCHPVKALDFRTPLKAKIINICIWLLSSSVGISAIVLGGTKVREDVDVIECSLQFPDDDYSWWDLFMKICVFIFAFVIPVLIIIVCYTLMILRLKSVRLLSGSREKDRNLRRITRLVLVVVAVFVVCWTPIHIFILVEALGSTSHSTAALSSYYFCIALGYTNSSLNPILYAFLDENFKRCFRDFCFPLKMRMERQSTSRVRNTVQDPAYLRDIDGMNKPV

Homo sapiens [6] = species on record: Homo sapiens; assay: Selectivity index, ratio of Ki for human recombinant 5-HT3 receptor to Ki for human recombinant sigma1 receptor
Homo sapiens [7] = species on record: Homo sapiens; assay: Selectivity index, ratio of Ki for human recombinant adrenergic alpha1A receptor to Ki for human recombinant sigma1 receptor
Method in brief: (§2)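 Both Ki values in each ratio come from NIMH Psychoactive Drug Screening Program radioligand binding. […] Other targets were given full binding curves, measured in triplicate, and Ki was taken from a sigmoidal curve fit. Some values were repeated in duplicate or triplicate independent experiments.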

Homo sapiens [8] = species on record: Homo sapiens; assay: Selectivity index, ratio of Ki for human recombinant 5-HT1D receptor to Ki for human recombinant sigma1 receptor
Homo sapiens [9] = species on record: Homo sapiens; assay: Selectivity index, ratio of Ki for human recombinant dopamine D2 receptor to Ki for human recombinant sigma1 receptor; method in brief: as §2
Homo sapiens [10] = species on record: Homo sapiens; assay: Selectivity index, ratio of Ki for human recombinant Muscarinic acetylcholine M1 receptor to Ki for human recombinant sigma1 receptor; method in brief: as §2
Homo sapiens [11] = species on record: Homo sapiens; assay: Selectivity index, ratio of Ki for human recombinant dopamine D3 receptor to Ki for human recombinant sigma1 receptor; method in brief: as §2
Homo sapiens [12] = species on record: Homo sapiens; assay: Selectivity index, ratio of Ki for human recombinant Muscarinic acetylcholine M4 receptor to Ki for human recombinant sigma1 receptor; method in brief: as §2
661W [13] = assay: Cytoprotective activity in mouse 661W cells assessed as inhibition of t-BHP induced oxidative stress by measuring in cell viability at 30 uM in presence of 10 uM of […] preincubated for 30 mins followed by compound addition and measured after 24 hrs by MTT assay; format: functional, cell-based
Method in brief: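 Same 661W oxidative-stress setup: 55 μM tBHP for 24 h with test agent at 30 μM, plus the σ1 antagonist BD1063 at 10 μM. Viability is read by MTT.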

661W [14] = assay: Cytoprotective activity in mouse 661W cells assessed as inhibition of t-BHP induced oxidative stress by measuring cell viability at 200 uM after 24 hrs by MTT assay (reference value: >50%); format: functional, cell-based
Homo sapiens [15] = species on record: Homo sapiens; assay: Selectivity index, ratio of Ki for human recombinant sigma2 receptor to Ki for human recombinant sigma1 receptor; method in brief: as §2
Homo sapiens [16] = species on record: Homo sapiens; assay: Selectivity index, ratio of Ki for human recombinant adrenergic Beta1 receptor expressed in Flp-In CHO to Ki for human recombinant sigma1 receptor; method in brief: as §2
Homo sapiens [17] = species on record: Homo sapiens; assay: Selectivity index, ratio of Ki for human recombinant histamine H2 receptor to Ki for human recombinant sigma1 receptor; method in brief: as §2
Homo sapiens [18] = species on record: Homo sapiens; assay: Selectivity index, ratio of Ki for human recombinant 5-HT6 receptor to Ki for human recombinant sigma1 receptor
Homo sapiens [19] = species on record: Homo sapiens; assay: Selectivity index, ratio of Ki for human recombinant DAT receptor to Ki for human recombinant sigma1 receptor
Homo sapiens [20] = species on record: Homo sapiens; assay: Selectivity index, ratio of Ki for human recombinant 5-HT2B receptor to Ki for human recombinant sigma1 receptor
Homo sapiens [21] = species on record: Homo sapiens; assay: Selectivity index, ratio of Ki for human recombinant histamine H4 receptor to Ki for human recombinant sigma1 receptor; method in brief: as §2
[22] = target: Sodium-dependent noradrenaline transporter (Homo sapiens, UniProt P23975); assay: Displacement of [3H]-Nisoxetine from human recombinant NET receptor expressed in stable HEK cells at 10 uM after 90 mins by microbeta scintillation counting method relative to control; format: cell-based; method in brief: as §1
Sequence of Sodium-dependent noradrenaline transporter (P23975 whole entry): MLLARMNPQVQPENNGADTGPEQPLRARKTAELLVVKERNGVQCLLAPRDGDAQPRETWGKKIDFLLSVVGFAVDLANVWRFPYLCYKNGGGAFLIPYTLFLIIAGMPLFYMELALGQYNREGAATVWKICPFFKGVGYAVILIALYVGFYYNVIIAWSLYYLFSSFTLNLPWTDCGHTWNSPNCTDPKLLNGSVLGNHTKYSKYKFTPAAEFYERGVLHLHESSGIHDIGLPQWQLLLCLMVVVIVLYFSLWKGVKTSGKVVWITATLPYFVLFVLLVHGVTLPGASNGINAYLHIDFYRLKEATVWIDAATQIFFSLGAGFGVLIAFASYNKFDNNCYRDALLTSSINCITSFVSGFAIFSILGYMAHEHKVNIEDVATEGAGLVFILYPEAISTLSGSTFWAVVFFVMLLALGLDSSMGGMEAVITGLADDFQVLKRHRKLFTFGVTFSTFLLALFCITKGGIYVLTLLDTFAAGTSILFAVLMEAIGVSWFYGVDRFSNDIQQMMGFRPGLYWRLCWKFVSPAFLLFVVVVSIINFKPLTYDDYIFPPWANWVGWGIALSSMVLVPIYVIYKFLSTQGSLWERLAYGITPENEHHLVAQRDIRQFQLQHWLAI

Homo sapiens [23] = species on record: Homo sapiens; assay: Selectivity index, ratio of Ki for human recombinant Muscarinic acetylcholine M3 receptor to Ki for human recombinant sigma1 receptor; method in brief: as §2
Homo sapiens [24] = species on record: Homo sapiens; assay: Selectivity index, ratio of Ki for human recombinant adrenergic Alpha2B receptor to Ki for human recombinant sigma1 receptor; method in brief: as §2
Homo sapiens [25] = species on record: Homo sapiens; assay: Selectivity index, ratio of Ki for human recombinant 5-HT2C receptor to Ki for human recombinant sigma1 receptor
[26] = Selectivity index, ratio of Ki for rat brain PBR receptor to Ki for human recombinant sigma1 receptor; method in brief: as §2
Homo sapiens [27] = species on record: Homo sapiens; assay: Selectivity index, ratio of Ki for human recombinant adrenergic Alpha1B receptor to Ki for human recombinant sigma1 receptor; method in brief: as §2
Homo sapiens [28] = species on record: Homo sapiens; assay: Selectivity index, ratio of Ki for human recombinant NET receptor to Ki for human recombinant sigma1 receptor; method in brief: as §2
Homo sapiens [29] = species on record: Homo sapiens; assay: Selectivity index, ratio of Ki for human recombinant 5-HT1E receptor to Ki for human recombinant sigma1 receptor
Homo sapiens [30] = species on record: Homo sapiens; assay: Selectivity index, ratio of Ki for human recombinant 5-HT1A to Ki for human recombinant sigma1 receptor
Homo sapiens [31] = species on record: Homo sapiens; assay: Selectivity index, ratio of Ki for human recombinant adrenergic Beta2 receptor to Ki for human recombinant sigma1 receptor; method in brief: as §2
[32] = Selectivity index, ratio of Ki for rat brain GABAA receptor to Ki for human recombinant sigma1 receptor; method in brief: as §2
661W [33] = assay: Cytoprotective activity in mouse 661W cells assessed as inhibition of t-BHP induced oxidative stress by measuring increase in cell viability after 24 hrs by MTT assay; format: functional, cell-based
Homo sapiens [34] = species on record: Homo sapiens; assay: Selectivity index, ratio of Ki for human recombinant 5-HT1B receptor to Ki for human recombinant sigma1 receptor
661W [35] = assay: Cytoprotective activity in mouse 661W cells assessed as inhibition of t-BHP induced oxidative stress by measuring increase in cell viability at 30 uM after 24 hrs by MTT assay (Rvb < 50%); format: functional
Homo sapiens [36] = species on record: Homo sapiens; assay: Selectivity index, ratio of Ki for human recombinant dopamine D5 receptor to Ki for human recombinant sigma1 receptor; method in brief: as §2
Homo sapiens [37] = species on record: Homo sapiens; assay: Selectivity index, ratio of Ki for human recombinant adrenergic Alpha1D receptor to human recombinant sigma1 receptor; method in brief: as §2

CC[C@H]1c2cc(OC)ccc2CC[C@@]1(C)N (racemic)
inhibition [1]: < 50%

CC[C@H]1c2cc(C)ccc2OC[C@@]1(C)N (racemic)
inhibition [2]: < 50%
inhibition [3]: < 50%
inhibition [4]: < 50%
inhibition (Rattus norvegicus): < 50%
inhibition [5]: < 50%
inhibition [1]: < 50%

COc1cc(OC)c2c(c1)OC[C@@]1(C)NCC[C@@H]21 (racemic)
Ratio Ki (Homo sapiens [6]): > 20
Ratio Ki (Homo sapiens [7]): > 20
Ratio Ki (Homo sapiens [8]): > 20
Ratio Ki (Homo sapiens [9]): > 20
Ratio Ki (Homo sapiens [10]): > 20
Ratio Ki (Homo sapiens [11]): > 20
Ratio Ki (Homo sapiens [12]): > 20
Activity (661W [13]): inactive
Activity (661W [14]): inactive
Ratio Ki (Homo sapiens [15]): > 200
Ratio Ki (Homo sapiens [16]): > 20
Ratio Ki (Homo sapiens [17]): > 20
Ratio Ki (Homo sapiens [18]): > 20
Ratio Ki (Homo sapiens [19]): > 20
Ratio Ki (Homo sapiens [20]): > 5
Ratio Ki (Homo sapiens [21]): > 20
inhibition [4]: < 50%
inhibition [22]: < 50%
Ratio Ki (Homo sapiens [23]): > 20
Ratio Ki (Homo sapiens [24]): > 20
Ratio Ki (Homo sapiens [25]): > 20
Ratio Ki [26]: > 20
Ratio Ki (Homo sapiens [27]): > 20
Ratio Ki (Homo sapiens [28]): > 20
Ratio Ki (Homo sapiens [29]): > 20
Ratio Ki (Homo sapiens [30]): > 20
inhibition [5]: < 50%
Ratio Ki (Homo sapiens [31]): > 20
Ratio Ki [32]: > 20
Activity (661W [33]): Dose-dependent effect
Ratio Ki (Homo sapiens [34]): > 20
Activity (661W [35]): >80%
Ratio Ki (Homo sapiens [36]): > 20
Ratio Ki (Homo sapiens [37]): > 20
